Shown is part of a subset that was picked to be rich in hits.
YB-1 expr inh: inhibitors of YB-1 gene expression, primary screen, cell-based, fluorescence; 0.37% of 30,000 active; delta delta Cp (YB-1 minus CDIP) (no concentration beside the values); U2OS, qRT-PCR YB-1 vs CDIP delta delta Cp, 16 h; stronger effect = higher value; zero = DMSO, each unit about twofold; AID 434959, 2010;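 active = delta delta Cp rounded down to an integer at or above 3, about 3 SD of DMSO wells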;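 also: higher means less YB-1 transcript or more CDIP transcript relative to DMSO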
INS-1E rescue: protection of INS-1E cells from cytokine death, primary screen, ATP luminescence, single point; INS-1E cytokine-induced death, 48 h; normalised: neutral wells 0, positive control 100; protection from cytokine-induced ATP loss, % at 10 µM; 0.1% of 20,000 active; AID 488910, 2010;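 active = mean replicate protection from cytokine-induced ATP loss at least 50% and at least 75% of replicates each reaching 50%; inconclusive = meets only one of the two criteria, mean or replicate share; inactive = fails both the mean and replicate share criteria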
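Assay system: INS-1E rat insulinoma cells. Amount: 8000 cells per well. Medium: phenol-red-free RPMI with 5% fetal bovine serum. Reagent: IL-1β, TNF-α and IFN-γ cytokine mix. Doses: one compound concentration, pin transfer. Schedule: 48 h co-treatment, 10 min post-lysis read. Detection: CellTiter-Glo luminescence measuring cellular ATP.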
T cruzi HTS: inhibitors of intracellular Trypanosoma cruzi, primary screen, cell-based, plate reader, single point, set 2. intracellular Trypanosoma cruzi in host cells. activity score (inhibition), % at 5.01 µM. 4.9% of 22,000 active. AID 651903, 2012; in the data active = activity score above about 55%; inconclusive = no clear call, values can overlap the other calls;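 also: parasites and compound incubated about four days before reading; 0% = median of neutral control wells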
Starred values were filed as active, the others as inactive; u = inconclusive; x = no result given.

SMILES | YB-1 expr inh | INS-1E rescue | T cruzi HTS
COc1ccc(S(=O)(=O)N(C)C[C@@H]2Oc3ccc(NS(=O)(=O)c4ccc(Cl)cc4)cc3CC(=O)N([C@@H](C)CO)C[C@@H]2C)cc1 | 0.061 | 3 | -38
C[C@@H]1CN([C@H](C)CO)C(=O)Cc2cc(NC(=O)Nc3ccc(C(F)(F)F)cc3)ccc2O[C@@H]1CN(C)Cc1ccc(-c2ccccc2)cc1 | -0.019 | -15 | 76*
C[C@@H]1CCCCO[C@H](CN(C)C(=O)Nc2ccc(C(F)(F)F)cc2)[C@@H](C)CN([C@H](C)CO)C(=O)c2cc(NS(=O)(=O)c3cccs3)ccc2O1 | -0.45 | 0 | x
C[C@@H]1CN([C@@H](C)CO)C(=O)Cc2cc(NC(=O)Nc3ccc(F)cc3)ccc2O[C@@H]1CN(C)Cc1ccc(C(=O)Nc2ccccc2N)cc1 | 0.021 | -6 | 63*
C[C@@H]1CN([C@@H](C)CO)C(=O)c2cccc(NS(=O)(=O)c3cn(C)cn3)c2O[C@H]1CN(C)CC1CCCCC1 | 0.54 | 4 | 62*
C[C@@H]1CN([C@H](C)CO)C(=O)c2cc(NS(=O)(=O)c3cccs3)ccc2O[C@H]1CN(C)S(=O)(=O)c1ccc(F)cc1 | 0.062 | x | -7
C[C@@H]1CN([C@@H](C)CO)C(=O)Cc2cc(NC(=O)Nc3ccc(F)cc3)ccc2O[C@@H]1CN(C)S(=O)(=O)c1cn(C)cn1 | -0.29 | 18 | -29
CCN(CC)S(=O)(=O)c1ccc(Cl)c(C(=O)Oc2ccc(C)c(C)c2)c1 | 9.1* | x | x
Cc1ccc(S(=O)(=O)N(C)C[C@H]2Oc3ccc(NS(=O)(=O)c4cccs4)cc3CC(=O)N([C@H](C)CO)C[C@H]2C)cc1 | -0.62 | -16 | 72*
C[C@H](CO)N1C[C@H](C)[C@H](CN(C)C(=O)Nc2ccccc2)Oc2ccc(NC(=O)c3ccncc3)cc2CC1=O | -0.18 | -2 | -10
C[C@@H]1CN([C@@H](C)CO)C(=O)Cc2cc(NC(=O)Nc3ccc4c(c3)OCO4)ccc2O[C@@H]1CN(C)Cc1ccc(Oc2ccccc2)cc1 | -0.0011 | -22 | 65*
CC1CCC23CCC(O[C@@H]4O[C@H](CO)[C@@H](O)[C@H](O)[C@H]4O)C12C(C=O)=CC3(C)C (stereo not given in full) | -0.1 | x | x
C[C@@H]1CCCCO[C@@H](CN(C)C(=O)Nc2ccc(C(F)(F)F)cc2)[C@@H](C)CN([C@H](C)CO)C(=O)c2cc(NS(=O)(=O)c3ccc(Cl)cc3)ccc2O1 | -0.089 | -17 | 72*
COc1ccc(CN(C)C[C@@H]2OCCCC[C@@H](C)Oc3ccc(NS(=O)(=O)c4ccc(OC)cc4)cc3C(=O)N([C@H](C)CO)C[C@@H]2C)cc1 | 0.33 | 6 | -2
C[C@H]1CN([C@@H](C)CO)C(=O)c2cc(NS(C)(=O)=O)ccc2O[C@@H]1CN(C)C(=O)Nc1cccc2ccccc12 | -0.072 | x | -15
CCN(CC)S(=O)(=O)c1cccc(C(=O)NN)c1 | -0.25 | x | x
Cc1noc(C)c1NC(=O)Nc1ccc2c(c1)CC(=O)N([C@H](C)CO)C[C@H](C)[C@H](CN(C)C(=O)Nc1ccc(C(F)(F)F)cc1)O2 | -0.003 | 8 | -14
COc1ccc(S(=O)(=O)Nc2ccc3c(c2)CC(=O)N([C@H](C)CO)C[C@@H](C)[C@@H](CN(C)S(=O)(=O)c2cccs2)O3)cc1 | -0.57 | -1 | 77*
C[C@@H]1CCCCO[C@H](CN(C)C(=O)NC2CCCCC2)[C@@H](C)CN([C@H](C)CO)C(=O)c2cc(NC(=O)Nc3ccc(F)cc3)ccc2O1 | 0.0045 | -3 | 0
C[C@@H]1CN([C@@H](C)CO)C(=O)Cc2cc(NC(=O)Cc3cn(C)c4ccccc34)ccc2O[C@@H]1CN(C)Cc1ccncc1 | -0.05 | -9 | 65*
C[C@@H]1CN([C@@H](C)CO)C(=O)Cc2cc(N(C)C)ccc2O[C@@H]1CN(C)Cc1ccc(-c2ccccc2)cc1 | 0.42 | -10 | 8
C[C@@H]1CN([C@H](C)CO)C(=O)Cc2cc(NC(=O)C3CCCCC3)ccc2O[C@@H]1CN(C)Cc1ccc2c(c1)OCO2 | 0.61 | -18 | 0
C[C@@H]1CCCCO[C@H](CN(C)C(=O)Nc2ccc(F)cc2)[C@@H](C)CN([C@H](C)CO)C(=O)c2cc(NC(=O)Nc3ccc(F)cc3)ccc2O1 | -0.028 | -3 | 59*
O=C(CCCCCCC(=O)Nc1ccccc1O)N/N=C/c1ccc(OCc2ccccc2)cc1O | 0.37 | 10 | 78*
C[C@H](CO)N1C[C@H](C)[C@H](CN(C)S(=O)(=O)c2ccc(F)cc2)Oc2ccc(NS(=O)(=O)c3ccc(F)cc3)cc2C1=O | 0.086 | x | 68*
SMILES | YB-1 expr inh | INS-1E rescue | T cruzi HTS
C[C@@H]1CN([C@H](C)CO)C(=O)c2cc(NC(=O)Nc3ccc(F)cc3)ccc2O[C@@H]1CN(C)S(=O)(=O)c1cccs1 | 0.062 | 14 | -3
COc1cc(/C=N/NC(=O)CCCCC(=O)NO)c([N+](=O)[O-])cc1OC | -0.46 | 17 | -4
C[C@@H]1CCC2C(C)(C)CCC[C@@]2(C)[C@@]1(O)CC/C(=C\CO)CO (stereo not given in full) | 0.22 | x | x
Cc1ccc(S(=O)(=O)Nc2ccc3c(c2)C(=O)N([C@H](C)CO)C[C@@H](C)[C@@H](CN(C)Cc2ccc4c(c2)OCO4)O3)cc1 | -0.26 | -4 | 8
C[C@@H]1CN([C@@H](C)CO)C(=O)c2cccc(N(C)C)c2O[C@@H]1CN(C)S(=O)(=O)c1cccs1 | -0.65 | 7 | 6
Cc1ccc(S(=O)(=O)Nc2ccc3c(c2)C(=O)N([C@H](C)CO)C[C@H](C)[C@@H](CN(C)Cc2ccc(Cl)c(Cl)c2)O3)cc1 | 0.23 | -7 | 9
C[C@H]1CN([C@@H](C)CO)C(=O)c2cc(NC(=O)NC3CCCCC3)ccc2O[C@H]1CN(C)S(=O)(=O)c1cn(C)cn1 | 0.26 | 7 | -3
C[C@@H]1CN([C@H](C)CO)C(=O)Cc2cc(NC(=O)Cc3cn(C)c4ccccc34)ccc2O[C@H]1CN(C)Cc1ccc(Cl)c(Cl)c1 | 0.12 | -17 | 63*
C[C@@H]1CN([C@@H](C)CO)C(=O)c2cccc(NC(=O)c3ccncc3)c2O[C@@H]1CN(C)C(=O)Nc1ccc(F)cc1 | -0.25 | 10 | -7
C[C@@H]1CCCCO[C@@H](CN(C)Cc2ccncc2)[C@@H](C)CN([C@H](C)CO)C(=O)c2cc(NS(=O)(=O)c3ccc(Cl)cc3)ccc2O1 | -0.32 | 9 | 10
C[C@H](CO)N1C[C@H](C)[C@H](CN(C)Cc2ccc3c(c2)OCO3)Oc2ccc(N(C)C)cc2CC1=O | 0.19 | -5 | 15
C[C@@H]1CCCCO[C@H](CN(C)C(=O)Nc2ccc(C(F)(F)F)cc2)[C@@H](C)CN([C@H](C)CO)C(=O)c2cc(NS(=O)(=O)c3ccc(F)cc3)ccc2O1 | -0.092 | 0 | 48

High-throughput results from PubChem.
